Results from ChEMBL document CHEMBL3576775 (Eur J Med Chem, 2015).
Calls of active or inactive are those of the source. The calls are words filed in the database; no cut-off is given here.

Tests used:
[1] = Inhibition of soyabean 5-LOX using arachidonic acid as substrate by microplate scanning spectrophotometer analysis; parameters: species or system Glycine max
Method in brief: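 Soybean lipoxygenase in assay buffer was mixed with compound (DMSO solutions at 0.01 to 100 μM, 1:10 into enzyme solution). Reaction started with arachidonic acid; plate shaken 5 min, chromogen added, shaken 5 min, read at 490 nm. Blanks and positive controls included. Duplicates, deviation <5%, averaged; percent inhibition calculated from activity.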

[2] = biological target: T1, Prostaglandin G/H synthase 1 (Ovis aries, UniProt P05979); experiment: Inhibition of ovine COX-1 assessed as PGF2alpha formation using arachidonic acid as substrate pretreated with compound for 20 mins prior to substrate addition by spectrophotometric analysis
T1 sequence (P05979 whole entry): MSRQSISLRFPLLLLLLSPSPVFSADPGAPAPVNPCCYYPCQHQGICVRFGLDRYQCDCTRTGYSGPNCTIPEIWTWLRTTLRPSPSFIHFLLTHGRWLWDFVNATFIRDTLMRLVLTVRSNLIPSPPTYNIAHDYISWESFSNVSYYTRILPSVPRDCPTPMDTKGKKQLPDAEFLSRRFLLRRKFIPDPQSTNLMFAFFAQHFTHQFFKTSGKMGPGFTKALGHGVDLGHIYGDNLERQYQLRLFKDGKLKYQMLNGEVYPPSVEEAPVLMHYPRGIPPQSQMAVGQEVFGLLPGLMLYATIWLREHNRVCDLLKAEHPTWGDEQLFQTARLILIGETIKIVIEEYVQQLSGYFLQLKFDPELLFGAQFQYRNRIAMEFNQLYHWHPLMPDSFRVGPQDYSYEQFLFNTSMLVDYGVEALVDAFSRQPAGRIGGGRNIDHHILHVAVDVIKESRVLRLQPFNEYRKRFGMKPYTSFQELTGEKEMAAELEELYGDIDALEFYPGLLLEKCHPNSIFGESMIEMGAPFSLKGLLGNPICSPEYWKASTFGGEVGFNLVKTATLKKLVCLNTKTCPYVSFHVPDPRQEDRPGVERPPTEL

Mus musculus [3] = experiment: Anti-inflammatory activity against Swiss albino mouse assessed as reduction in paw thickness at 5 mg/kg, ip administered 30 mins prior to dextran injection measured after 4 hrs by vernier calliper analysis relative to control; assay type: functional
Method in brief: (§1)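 Swiss albino mice, 5 per group. […] Paw thickness measured by vernier calipers at 1, 2, 3, 4, 6 and 24 h. Reduction expressed relative to control; mean ± SEM.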

Mus musculus [4] = experiment: Anti-inflammatory activity against Swiss albino mouse assessed as reduction in paw thickness at 10 mg/kg, ip administered 30 mins prior to dextran injection measured after 4 hrs by vernier calliper analysis relative to control; assay type: functional; method in brief: as §1
Mus musculus [5] = experiment: Anti-hyperalgesic activity against Swiss albino mouse assessed as reduction in paw lickings at 5 mg/kg, ip administered 30 mins prior to capsaicin injection relative to control; assay type: functional
[6] = Competitive inhibition of soyabean 5-LOX by UV-Visible spectrophotometry; parameters: species or system Glycine max
[7] = biological target: T2, Prostaglandin G/H synthase 2 (Homo sapiens, UniProt P35354); experiment: Competitive inhibition of human recombinant COX-2 by UV-Visible spectrophotometry
T2 sequence (P35354 whole entry): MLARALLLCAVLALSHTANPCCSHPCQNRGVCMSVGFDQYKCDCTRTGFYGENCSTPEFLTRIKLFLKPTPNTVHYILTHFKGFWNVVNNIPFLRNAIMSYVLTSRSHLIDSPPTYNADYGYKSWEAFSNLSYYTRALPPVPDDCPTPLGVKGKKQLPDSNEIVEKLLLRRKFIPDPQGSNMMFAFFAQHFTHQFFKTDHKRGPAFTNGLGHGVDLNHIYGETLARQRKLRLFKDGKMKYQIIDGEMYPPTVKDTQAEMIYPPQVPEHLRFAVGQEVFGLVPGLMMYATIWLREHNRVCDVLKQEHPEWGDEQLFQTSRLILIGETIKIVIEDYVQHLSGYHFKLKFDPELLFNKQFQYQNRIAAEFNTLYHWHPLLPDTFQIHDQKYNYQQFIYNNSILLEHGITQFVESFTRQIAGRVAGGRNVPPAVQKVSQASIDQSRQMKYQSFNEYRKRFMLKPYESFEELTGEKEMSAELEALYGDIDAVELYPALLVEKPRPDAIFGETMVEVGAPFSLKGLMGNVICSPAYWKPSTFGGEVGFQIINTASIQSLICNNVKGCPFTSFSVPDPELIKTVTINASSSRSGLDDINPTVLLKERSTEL
Method in brief: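 Double reciprocal plot from UV-vis absorbance change at the maximum. Arachidonic acid in HEPES:DMSO (1:1) added in 5 µl increments (each giving 50 µM final) to a fixed enzyme concentration. Repeated with inhibitor at fixed 10 µM and 20 µM. Type of inhibition taken from where the extrapolated trails meet; also from IC50 versus Ki comparison.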

Glycine max [8] = experiment: Competitive inhibition of soyabean 5-LOX using arachidonic acid as substrate by double reciprocal plot analysis
Method in brief: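 Arachidonic acid in HEPES:DMSO (1:1) at 2 mM, added in 5 μL increments (50 μM final each) to fixed enzyme. Change in substrate absorbance at maxima plotted double-reciprocally, without inhibitor and with 10 μM or 20 μM inhibitor; intersection of the extrapolated lines indicates inhibition type.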

Mus musculus [9] = experiment: Anti-hyperalgesic activity against Swiss albino mouse assessed as reduction in paw lickings at 5 mg/kg, ip administered 30 mins prior to capsaicin injection and 30 mins after 200 ug misoprostol injection; assay type: functional, organism-based
Method in brief: (§2)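 Mice (5 per group, 7 groups), all treatments i.p. Misoprostol (200 μg) or substance P (10 μg) given 30 min before test compound (5 mg Kg⁻¹); capsaicin (20 μL) injected into right hind paw plantar surface 30 min later. Controls received normal saline. Paw lickings counted over 10 min after capsaicin.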

Mus musculus [10] = experiment: Anti-hyperalgesic activity against Swiss albino mouse assessed as reduction in paw lickings at 5 mg/kg, ip administered 30 mins prior to capsaicin injection and 30 mins after 10 ug substance-P injection; assay type: functional, organism-based; method in brief: as §2
Glycine max [11] = system: Glycine max
[12] = biological target: T3, Prostaglandin G/H synthase 2 (Homo sapiens) (UniProt P35354)
T3 sequence (whole entry): T2 sequence (P35354 whole entry)

Mus musculus [13] = experiment: Anti-hyperalgesic activity against Swiss albino mouse assessed as reduction in paw lickings at 10 mg/kg, ip administered 30 mins prior to capsaicin injection relative to control; assay type: functional
Method in brief: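 Swiss albino mice, 5 per group; compound given i.p. 30 min before 20 μL capsaicin injected into plantar surface of right hind paw. […] Paw lickings and twitchings counted over 10 min after capsaicin as hyperalgesia indicator; mean ± SEM, one-way ANOVA with Tukey's test versus control.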

Mus musculus [14] = experiment: Acute toxicity against Swiss albino mouse assessed as histological changes in liver at 5 to 300 mg, po measured after 14 days; assay type: organism-based; conditions: in vivo, 336 h
Method in brief: (§3)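 Oral single doses of 5 mg, 50 mg and 300 mg to mice in three groups of three. Observed continuously for 4 h for signs of toxicity, then at regular intervals over the first 24 h and once daily for 14 days. Animals sacrificed at day 14; histology of liver, kidney and heart.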

Mus musculus [15] = experiment: Acute toxicity against Swiss albino mouse assessed as histological changes in kidney at 5 to 300 mg, po measured after 14 days; assay type: organism-based; conditions: in vivo, 336 h; method in brief: as §3
Mus musculus [16] = experiment: Acute toxicity against Swiss albino mouse assessed as histological changes in heart at 5 to 300 mg, po measured after 14 days; assay type: organism-based; conditions: in vivo, 336 h; method in brief: as §3
Mus musculus [17] = experiment: Acute toxicity against Swiss albino mouse assessed as lesser inflammatory cells and decreased area of necrosis in stomach at 5 to 300 mg, po measured after 14 days; assay type: organism-based; conditions: in vivo, 336 h

Row | SMILES | IC50 [1] [µM] | IC50 [2] [µM] | Ki [6] [µM] | Ki [7] [µM] | Ka (Glycine max [11]) | Ka [12] | also measured
1 | Cc1ccc(S(=O)(=O)n2cc(C(=O)C(=O)N[C@@H](Cc3c[nH]c4ccccc34)C(=O)O)c3ccccc32)cc1 | 0.01 | 87.2 |  |  |  |  | 
2 | COC(=O)[C@@H](Cc1c[nH]c2ccccc12)NC(=O)CNC(=O)C(=O)c1cn(S(=O)(=O)c2ccc(C)cc2)c2ccccc12 | 12.2 | 65.5 |  |  |  |  | 
3 | Cc1ccc(S(=O)(=O)n2cc(C(=O)C(=O)N[C@@H](Cc3cnc[nH]3)C(=O)N[C@@H](CCC(=O)O)C(=O)O)c3ccccc32)cc1 | 0.08 | 12.9 | 0.536 | 0.012 | 1.99 ×10⁵ /M | 7.76 ×10⁵ /M | inhibition in vivo at 5 mg/kg (Mus musculus [3]): 45%; inhibition in vivo at 10 mg/kg (Mus musculus [4]): 48%; inhibition in vivo at 5 mg/kg (Mus musculus [5]): 95%; inhibition (Glycine max [8]): Active; inhibition (Mus musculus [9]): Active; inhibition (Mus musculus [10]): inactive
4 | O=C(O)Cc1ccccc1Nc1c(Cl)cccc1Cl [DICLOFENAC] |  |  |  |  |  |  | inhibition in vivo at 10 mg/kg (Mus musculus [4]): 42%; inhibition in vivo at 10 mg/kg (Mus musculus [13]): 90%
5 | COC(=O)[C@H](Cc1c[nH]c2ccccc12)NC(=O)CNC(=O)C(=O)c1cn(S(=O)(=O)c2ccc(C)cc2)c2ccccc12 | 1 | 90.9 | 0.753 | 1.34 | 7.7 ×10⁴ /M | 9.87 ×10³ /M | 
6 | COC(=O)CNC(=O)CNC(=O)C(=O)c1cn(S(=O)(=O)c2ccc(C)cc2)c2ccccc12 | 0.1 | 104 | 0.097 | 4.66 | 2.08 ×10⁵ /M | 1.81 ×10² /M | 
7 | Cc1ccc(S(=O)(=O)n2cc(C(=O)C(=O)N[C@@H](Cc3c[nH]c4ccccc34)C(=O)NCC(=O)O)c3ccccc32)cc1 | 0.002 | 2.21 | 0.042 | 0.109 | 3.36 ×10⁶ /M | 3.29 ×10⁵ /M | inhibition in vivo at 5 mg/kg (Mus musculus [3]): 47%; inhibition in vivo at 10 mg/kg (Mus musculus [4]): 49%; inhibition in vivo at 5 mg/kg (Mus musculus [5]): 96%; Activity (Mus musculus [14]): Non-toxic; Activity (Mus musculus [15]): Non-toxic; Activity (Mus musculus [16]): Non-toxic; Activity (Mus musculus [17]): Non-toxic; inhibition (Glycine max [8]): Active; inhibition (Mus musculus [9]): Active; inhibition (Mus musculus [10]): inactive
8 | COC(=O)CNC(=O)[C@H](Cc1c[nH]c2ccccc12)NC(=O)C(=O)c1cn(S(=O)(=O)c2ccc(C)cc2)c2ccccc12 | 0.8 | 9.89 | 0.946 | 2.9 | 5.6 ×10⁴ /M | 7.91 ×10³ /M | 
9 | Cc1ccc(S(=O)(=O)n2cc(C(=O)C(=O)NCC(=O)NCC(=O)O)c3ccccc32)cc1 | 0.005 | > 100 | 0.232 | 3.12 | 2.99 ×10⁵ /M | 1.9 ×10³ /M | inhibition in vivo at 5 mg/kg (Mus musculus [5]): 90%; inhibition (Glycine max [8]): Active
10 | NS(=O)(=O)c1ccc(-n2nc(C(F)(F)F)cc2-c2ccc(Br)cc2)cc1 |  | 13 |  |  |  |  | 
11 | Cc1ccc(S(=O)(=O)n2cc(C(=O)C(=O)N[C@H](Cc3cnc[nH]3)C(=O)N[C@H](CCC(=O)O)C(=O)O)c3ccccc32)cc1 | 2.33 | 151 |  |  |  |  | 

Continued by falling IC50 [1], values first:

Row | IC50 [1] [µM] | IC50 [2] [µM] | Ki [6] [µM] | Ki [7] [µM] | Ka (Glycine max [11]) | Ka [12] | SMILES | also measured
12 | 15.2 | 98.3 |  |  |  |  | Cc1ccc(S(=O)(=O)n2cc(C(=O)C(=O)NCC(=O)N[C@H](Cc3c[nH]c4ccccc34)C(=O)O)c3ccccc32)cc1 | 
13 | 8.38 | 71.3 |  |  |  |  | COC(=O)CNC(=O)[C@@H](Cc1c[nH]c2ccccc12)NC(=O)C(=O)c1cn(S(=O)(=O)c2ccc(C)cc2)c2ccccc12 | 
14 | 5.61 | > 100 |  |  |  |  | Cc1ccc(S(=O)(=O)n2cc(C(=O)C(=O)N[C@H](Cc3c[nH]c4ccccc34)C(=O)NCC(=O)O)c3ccccc32)cc1 | 
15 | 3.7 | 20.2 |  |  |  |  | COC(=O)CC[C@@H](NC(=O)[C@@H](Cc1cnc[nH]1)NC(=O)C(=O)c1cn(S(=O)(=O)c2ccc(C)cc2)c2ccccc12)C(=O)OC | 
16 | 2.8 | > 100 |  |  |  |  | Cc1ccc(S(=O)(=O)n2cc(C(=O)C(=O)N[C@@H](Cc3cnc[nH]3)C(=O)O)c3ccccc32)cc1 | 
17 | 1.6 |  |  |  |  |  | CC(C)(C)Sc1c(CC(C)(C)C(=O)O)n(Cc2ccc(Cl)cc2)c2ccc(OCc3ccc4ccccc4n3)cc12 [QUIFLAPON] | 
18 | 0.6 | 76.5 | 0.356 | 0.983 | 3.02 ×10⁵ /M | 4.43 ×10⁴ /M | COC(=O)CC[C@H](NC(=O)[C@H](Cc1cnc[nH]1)NC(=O)C(=O)c1cn(S(=O)(=O)c2ccc(C)cc2)c2ccccc12)C(=O)OC | 
19 | 0.0086 | 90.1 |  |  |  |  | Cc1ccc(S(=O)(=O)n2cc(C(=O)C(=O)NCC(=O)O)c3ccccc32)cc1 | 
20 | 0.004 | 43.5 | 0.064 | 0.005 | 2.06 ×10⁶ /M | 3.25 ×10⁶ /M | Cc1ccc(S(=O)(=O)n2cc(C(=O)C(=O)NCC(=O)N[C@@H](Cc3c[nH]c4ccccc34)C(=O)O)c3ccccc32)cc1 | inhibition in vivo at 5 mg/kg (Mus musculus [5]): 88%; inhibition in vivo at 10 mg/kg (Mus musculus [13]): 96%; inhibition (Glycine max [8]): Active
